Measurements taken from ChEMBL document CHEMBL1140187, “Anti-inflammatory cembranoids from the soft corals Sinularia querciformis and Sinularia granosa” (J Nat Prod, 2008).

Columns and labels:
HeLa [1] = assay: Cytotoxicity against human HeLa cells by MTT method; format: functional; conditions: read-out: ED50
HEp-2 [2] = assay: Cytotoxicity against human Hep2 cells by MTT method; format: functional; conditions: HEp-2, read-out: ED50
[3] = Cytotoxicity against human Doay cells by MTT method; format: functional; conditions: read-out: ED50
MCF7 [4] = assay: Cytotoxicity against human MCF7 cells by MTT method; format: functional; conditions: MCF7, read-out: ED50
RAW264.7 [5] = assay: Reduction of LPS-induced COX2 expression in mouse Raw264.7 cells at 10 uM preincubated for 5 mins before LPS challenge relative to control; format: functional; parameters: scale not given: the % may be the effect or the level left
Method in brief: (§1)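 RAW 264.7 murine macrophages grown in DMEM with 10% heat-inactivated FBS at 37 °C, 5% CO2, plated at 3 × 10^6 cells per 60 mm dish. Compound added 5 min before LPS (0.01 µg/mL), then 16 h incubation. Lysates were analysed by Western blot against iNOS and COX-2 (1:1000), with β-actin as loading control and ECL detection. Band IOD was expressed relative to the LPS-only control; one-way ANOVA with Student-Newman-Keuls test.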

HeLa [6] = assay: Cytotoxicity against human HeLa cells; format: functional, cell-based
HEp-2 [7] = assay: Cytotoxicity against human Hep2 cells; format: functional, cell-based
[8] = Cytotoxicity against human Doay cells; format: functional, cell-based
RAW264.7 [9] = assay: Reduction of LPS-induced iNOS expression in mouse Raw264.7 cells at 10 uM preincubated for 5 mins before LPS challenge relative to control; format: functional; parameters: scale not given: the % may be the effect or the level left; method in brief: as §1
MCF7 [10] = assay: Cytotoxicity against human MCF7 cells; format: functional, cell-based

## C=C1C(=O)O[C@]2(C)CC[C@@H]1C[C@H](O)[C@@]1(C)CC[C@H](O1)[C@](C)(O)CCC2=O
HeLa [1]
  EC50: > 20 µg/mL
HEp-2 [2]
  EC50: > 20 µg/mL
[3]
  EC50: > 20 µg/mL
MCF7 [4]
  EC50: > 20 µg/mL
RAW264.7 [5]
  Activity: 17.4%
HeLa [6]
  IC50: > 20 µg/mL
HEp-2 [7]
  IC50: > 20 µg/mL
[8]
  IC50: > 20 µg/mL

## C=C1C(=O)O[C@]2(C)CC[C@@H]1C[C@H](OC(C)=O)[C@@]1(C)CC[C@H](O1)[C@](C)(O)CCC2=O
HeLa [1]
  EC50: > 20 µg/mL
HEp-2 [2]
  EC50: > 20 µg/mL
[3]
  EC50: > 20 µg/mL
MCF7 [4]
  EC50: > 20 µg/mL
RAW264.7 [9]
  Activity: 20.3%
RAW264.7 [5]
  Activity: 14%
HeLa [6]
  IC50: > 20 µg/mL
HEp-2 [7]
  IC50: > 20 µg/mL
[8]
  IC50: > 20 µg/mL

## C=C1C(=O)O[C@]2(C)CC[C@@H]1C[C@H](O)[C@@]1(C)CC[C@H](O1)C(=C)CC[C@H]2OC(C)=O [GRANOSOLIDE A]
HeLa [1]
  EC50: > 20 µg/mL
HEp-2 [2]
  EC50: > 20 µg/mL
[3]
  EC50: > 20 µg/mL
MCF7 [4]
  EC50: > 20 µg/mL
HeLa [6]
  IC50: > 20 µg/mL
HEp-2 [7]
  IC50: > 20 µg/mL
[8]
  IC50: > 20 µg/mL

## C=C1C(=O)O[C@]2(C)CC[C@@H]1C[C@H](OC(C)=O)[C@@]1(C)CC[C@H](O1)C(=C)CC[C@H]2OC(C)=O [GRANOSOLIDE B]
HeLa [1]
  EC50: > 20 µg/mL
HEp-2 [2]
  EC50: > 20 µg/mL
[3]
  EC50: > 20 µg/mL
MCF7 [4]
  EC50: > 20 µg/mL
HeLa [6]
  IC50: > 20 µg/mL
HEp-2 [7]
  IC50: > 20 µg/mL
[8]
  IC50: > 20 µg/mL

## C=C1C(=O)O[C@]2(C)CC[C@@H]1C[C@H](O)[C@@]1(C)CC[C@H](OC(C)=O)[C@@](C)(CCC2=O)O1 [QUERCIFORMOLIDE A]
HeLa [1]
  EC50: > 20 µg/mL
HEp-2 [2]
  EC50: > 20 µg/mL
[3]
  EC50: > 20 µg/mL
MCF7 [4]
  EC50: > 20 µg/mL
HeLa [6]
  IC50: > 20 µg/mL
HEp-2 [7]
  IC50: > 20 µg/mL
[8]
  IC50: > 20 µg/mL
MCF7 [10]
  IC50: > 20 µg/mL

## C=C1C(=O)O[C@]2(C)CC[C@@H]1C[C@H](O)[C@@]1(C)CC[C@H](O1)[C@](C)(O)CC[C@H]2OC(C)=O [QUERCIFORMOLIDE B]
HeLa [1]
  EC50: > 20 µg/mL
HEp-2 [2]
  EC50: > 20 µg/mL
[3]
  EC50: > 20 µg/mL
MCF7 [4]
  EC50: > 20 µg/mL
HeLa [6]
  IC50: > 20 µg/mL
HEp-2 [7]
  IC50: > 20 µg/mL
[8]
  IC50: > 20 µg/mL

## C=C1C(=O)O[C@]2(C)CC[C@@H]1C[C@H](OC(C)=O)[C@@]1(C)CC[C@H](O1)[C@](C)(O)CC[C@H]2OC(C)=O [QUERCIFORMOLIDE C]
HeLa [1]
  EC50: > 20 µg/mL
HEp-2 [2]
  EC50: > 20 µg/mL
[3]
  EC50: > 20 µg/mL
MCF7 [4]
  EC50: > 20 µg/mL
RAW264.7 [9]
  Activity: 23.7%
HeLa [6]
  IC50: > 20 µg/mL
HEp-2 [7]
  IC50: > 20 µg/mL
[8]
  IC50: > 20 µg/mL

## C=C1C(=O)O[C@]2(C)CC[C@@H]1C[C@H](O)[C@@]1(C)CC[C@H](O1)[C@](C)(O)CC[C@H]2O [QUERCIFORMOLIDE D]
HeLa [1]
  EC50: > 20 µg/mL
HEp-2 [2]
  EC50: > 20 µg/mL
[3]
  EC50: > 20 µg/mL
MCF7 [4]
  EC50: > 20 µg/mL
HeLa [6]
  IC50: > 20 µg/mL
HEp-2 [7]
  IC50: > 20 µg/mL
[8]
  IC50: > 20 µg/mL
